Laboratory results reported in ChEMBL document CHEMBL1154285, “Meroterpenes from Dichrostachys cinerea inhibit protein farnesyl transferase activity” (J Nat Prod, 2009).

Tests used:
[1] = Cytotoxicity against human WM266.4 cells after 72 hrs by ATP lite assay; format: functional, WM 266-4
Procedure, shortened: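 Metastatic melanoma WM 266-4 cells (ATCC), 5000 per well, in RPMI with 10% FBS, 50 µg/mL streptomycin and 50 U/mL penicillin. Compounds were present for 72 h at 1% DMSO final, in triplicate. Viability was read by ATPLite luminescence. IC50 from sigmoidal dose-response fit.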

[2] = Inhibition of rat farnesyl transferase after 30 mins
Procedure, shortened: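 Rat PFTase at 10 nM, added last to start the reaction, in 50 mM Tris/HCl pH 7.5 with 5 mM MgCl2, 5 mM DTT, 0.1 mM ZnCl2 and 0.2% octyl-β-D-glucopyranoside. Substrates were 10 µM GCVLS-dansyl and 10 µM farnesyl pyrophosphate. Compounds from 0.3 nM to 100 µM, 1% DMSO final, in triplicate. Incubation 30 min at 37 °C; fluorescence read at ex 340/em 505 nm. IC50 from sigmoidal dose-response fit.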

Row | Compound | Activity [1] | IC50 [2]
1 | C=C1C(=O)C[C@H]2C(C)(C)C[C@H](O)C[C@]2(C)[C@@]1(O)C[C@@H]1C(C)=CC[C@H]2C(=O)C(OC)=CC(=O)[C@@]12c1cc(=O)c2c(O)cc(OC)cc2o1 [DICHROSTACHINE N] | 2.8 µM | –
2 | COC1=CC(=O)[C@@]2(c3cc(=O)c4c(O)cc(O)cc4o3)[C@H](C[C@]3(O)[C@@]4(C)C[C@@H](O)CC(C)(C)[C@@H]4CC[C@@]3(C)O)C(C)=CC[C@H]2C1=O | >10 µM | 17 µM
3 | C=C1C(=O)C[C@H]2C(C)(C)CCC[C@]2(C)[C@H]1C[C@@H]1C(C)=CC[C@H]2C(=O)C(OC)=CC(=O)[C@@]12c1cc(=O)c2c(O)cc(OC)cc2o1 [DICHROSTACHINE M] | 3.1 µM | 3 µM
4 | C=C1[C@@H](O)C[C@H]2C(C)(C)CCC[C@]2(C)[C@H]1C[C@@H]1C(C)=CC[C@H]2C(=O)C(OC)=CC(=O)[C@@]12c1cc(=O)c2c(O)cc(O)cc2o1 [DICHROSTACHINE C] | >10 µM | 5.7 µM
5 | C=C1[C@@H](O)C[C@H]2[C@](C)(CO)CCC[C@]2(C)[C@H]1C[C@@H]1C(C)=CC[C@H]2C(=O)C(OC)=CC(=O)[C@@]12c1cc(=O)c2c(O)cc(O)cc2o1 [DICHROSTACHINE A] | >10 µM | 10 µM
6 | C=C1C(=O)C[C@H]2C(C)(C)CCC[C@]2(C)[C@H]1C[C@@H]1C(C)=CC[C@H]2C(=O)C(OC)=CC(=O)[C@@]12c1cc(=O)c2c(O)cc(O)cc2o1 [DICHROSTACHINE L] | >10 µM | 3.2 µM
7 | C=C1[C@@H](O)C[C@H]2C(C)(C)C[C@H](O)C[C@]2(C)[C@@]1(O)C[C@@H]1C(C)=CC[C@H]2C(=O)C(OC)=CC(=O)[C@@]12c1cc(=O)c2c(O)cc(O)cc2o1 [DICHROSTACHINE D] | >10 µM | 86 µM
8 | C=C1[C@@H](O)C[C@H]2C(C)(C)CCC[C@]2(C)[C@H]1C[C@@H]1C(C)=CC[C@H]2C(O)C(OC)=CC(=O)[C@@]12c1cc(=O)c2c(O)cc(O)cc2o1 (stereo not given in full) [DICHROSTACHINE O] | >10 µM | 25 µM
9 | C=C1[C@@H](O)C[C@H]2C(C)(C)C[C@H](O)C[C@]2(C)[C@H]1C[C@@H]1C(C)=CC[C@H]2C(=O)C(OC)=CC(=O)[C@@]12c1cc(=O)c2c(O)cc(O)cc2o1 [DICHROSTACHINE B] | >10 µM | 40 µM
10 | NC(=O)N1CCC(CC(=O)N2CCC([C@H]3c4ncc(Br)cc4CCc4cc(Cl)cc(Br)c43)CC2)CC1 [LONAFARNIB] | >10 µM | 0.1 µM
11 | C=C1[C@@H](O)C[C@@H]2[C@](C)(CCC[C@@]2(C)C=O)[C@H]1C[C@@H]1C(C)=CC[C@H]2C(=O)C(OC)=CC(=O)[C@@]12c1cc(=O)c2c(O)cc(O)cc2o1 [DICHROSTACHINE H] | >10 µM | 1.8 µM
12 | C=C1[C@@H](O)C[C@@H]2[C@](C)(CCC[C@@]2(C)C(=O)O)[C@H]1C[C@@H]1C(C)=CC[C@H]2C(=O)C(OC)=CC(=O)[C@@]12c1cc(=O)c2c(O)cc(O)cc2o1 [DICHROSTACHINE E] | >10 µM | 40 µM
13 | C=C1[C@@H](O)C[C@H]2C(C)(C)CCC[C@]2(C)[C@H]1C[C@@H]1C(C)=CC[C@H]2C(O)C(=O)C=C[C@@]12c1cc(=O)c2c(O)cc(O)cc2o1 (stereo not given in full) [DICHROSTACHINE P] | >10 µM | 7 µM
